# System: not listed separately
# Experiment: Inhibition of HIV-1 RT-RNase H activity expressed in Escherichia coli JM109 using RNA 5'-end directed cleavage measuring HTS-3 as substrate by fluorescence-based assay
# Parameters: species or system Human immunodeficiency virus 1
# Details: not given
# Outline: (§1)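 RT RNase H cleavage of fluorescein/Dabcyl-labelled RNA/DNA duplexes, with substrate in excess over RT. HTS-1 probes internal cleavage, HTS-2 DNA 3'-end-directed cleavage, and HTS-3 (fluorescein RNA annealed to Dabcyl DNA) RNA 5'-end-directed cleavage.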
row,Structure (SMILES),IC50
1,O=C(O)c1cn(-c2ccccc2)cc(O)c1=O,> 25 µM
2,NS(=O)(=O)c1ccc(-c2ccc(Cn3cc(O)c(=O)c(C(=O)O)c3)cc2)cc1,1 µM
3,O=C(O)c1cn(Cc2ccc(-c3ccccc3)cc2)cc(O)c1=O,2.9 µM
4,NC(=O)c1cn(Cc2ccc(F)cc2)cc(O)c1=O,> 25 µM
5,O=C(O)c1cn(Cc2ccccc2-c2ccccc2)cc(O)c1=O,> 25 µM
6,CS(=O)(=O)c1ccc(Cn2cc(O)c(=O)c(C(=O)O)c2)cc1,> 25 µM
7,O=C(O)c1cn(Cc2ccc(Cl)cc2Cl)cc(O)c1=O,> 25 µM
8,O=C(O)c1cn(Cc2ccncc2)cc(O)c1=O,> 25 µM
9,O=C(O)c1cn(Cc2ccc(Br)cc2)cc(O)c1=O,> 25 µM
10,CC(c1ccc(F)cc1)n1cc(O)c(=O)c(C(=O)O)c1 (stereo unspecified),> 25 µM

# Target: Human immunodeficiency virus type 1 reverse transcriptase (Human immunodeficiency virus 1, UniProt Q72547)
# Experiment: Inhibition of HIV-1 RT RNA-dependent DNA polymerase activity expressed in Escherichia coli JM109 using [3H]TTP/ poly(rA)-oligo(dT)16 as substrate incubated for 20 mins by liquid scintillation spectrometric analysis
# Details: not given
# Outline: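 RNA-dependent DNA polymerase reaction in 50 mM Tris-HCl pH 7.4 (37°C), 60 mM KCl, 5 mM MgCl2, with 10 µM [3H]-TTP and 40 nM poly(rA)-oligo(dT)16. Started with 10 nM RT, 20 min at 37°C. Quenched in ice-cold 10% TCA plus 20 mM sodium pyrophosphate, glass-fiber filtered, washed with TCA and ethanol. Incorporation counted by liquid scintillation.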
row,Structure (SMILES),IC50
1,O=C(O)c1cn(-c2ccccc2)cc(O)c1=O,> 25 µM
2,NS(=O)(=O)c1ccc(-c2ccc(Cn3cc(O)c(=O)c(C(=O)O)c3)cc2)cc1,1.2 µM
3,O=C(O)c1cn(Cc2ccc(-c3cccnc3)cc2)cc(O)c1=O,> 25 µM
4,O=C(O)c1cn(Cc2ccc(-c3ccccc3)cc2)cc(O)c1=O,2.2 µM
5,NC(=O)c1cn(Cc2ccc(F)cc2)cc(O)c1=O,> 25 µM
6,O=C(O)c1cn(Cc2ccccc2-c2ccccc2)cc(O)c1=O,> 25 µM
7,CS(=O)(=O)c1ccc(Cn2cc(O)c(=O)c(C(=O)O)c2)cc1,> 25 µM
8,O=C(O)c1cn(Cc2ccc(Cl)cc2Cl)cc(O)c1=O,> 25 µM
9,COc1ccc(Cn2cc(O)c(=O)c(C(=O)O)c2)cc1,> 25 µM
10,O=C(O)c1cn(Cc2ccncc2)cc(O)c1=O,> 25 µM
11,O=C(O)c1cn(Cc2ccc(Br)cc2)cc(O)c1=O,> 25 µM
12,CC(c1ccc(F)cc1)n1cc(O)c(=O)c(C(=O)O)c1 (stereo unspecified),> 25 µM

# System: Human immunodeficiency virus 1
# Experiment: Inhibition of HIV-1 RT-RNase H domain expressed in Escherichia coli JM109 at 30 uM using HTS-1 as substrate preincubated with substrate for 10 mins followed by compound/MgCl2 addition incubated for 2 mins by fluorescence-based assay
# Details: not given
# Outline: (§2)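 Excess-RT order-of-addition RNase H assay. RT is pre-incubated 10 min at 37 °C with inhibitor or with substrate. Remaining components are added and the reaction runs 2 min at 37 °C. Fluorescence is DMSO-control corrected. Mean ± SD of two independent experiments.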
row,Structure (SMILES),inhibition
1,NS(=O)(=O)c1ccc(-c2ccc(Cn3cc(O)c(=O)c(C(=O)O)c3)cc2)cc1,80%
2,O=C(O)c1cn(Cc2ccc(-c3ccccc3)cc2)cc(O)c1=O,59%
3,O=C(O)c1cn(Cc2ccc(-c3cnc4ccccc4c3)cc2)cc(O)c1=O,74%
4,COc1ccc(Cn2cc(O)c(=O)c(C(=O)O)c2)cc1,58%
5,O=C(O)c1cn(Cc2cccc3ccccc23)cc(O)c1=O,61%

# System: Human immunodeficiency virus 1
# Experiment: Antiviral activity against HIV-1 infected in human HeLa P4/R5 cells assessed as inhibition of virus replication pretreated for 16 hrs followed by infection measured after 48 hrs by fluorescence-based beta-galactosidase detection assay
# Format: functional, organism-based
# Details: not given
# Outline: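 P4R5 indicator cells (CD4, CXCR4, CCR5; HIV LTR-driven β-galactosidase reporter) seeded at 5×10^3 per well in DMEM/10% FBS with puromycin 0.5 µg/ml. Drug exposure 16 h, then HIV infection and a further 48 h. Infection read by fluorescence-based β-galactosidase detection. Triplicate data points; EC50 taken from dose-response.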
row,Structure (SMILES),inhibition
1,O=C(O)c1cn(Cc2cccc3ccccc23)cc(O)c1=O,Dose-dependent effect

# Same assay, conditions: Human immunodeficiency virus 1, P4/R5
row,Structure (SMILES),EC50
1,O=C(O)c1cn(Cc2cccc3ccccc23)cc(O)c1=O,10 µM

# System: not listed separately
# Experiment: Inhibition of HIV-1 RT-RNase H domain fragment expressed in Escherichia coli by fluorescence-based assay
# Parameters: species or system Human immunodeficiency virus 1
# Details: not given
row,Structure (SMILES),IC50
1,O=C(O)c1cn(-c2ccccc2)cc(O)c1=O,> 25 µM
2,NS(=O)(=O)c1ccc(-c2ccc(Cn3cc(O)c(=O)c(C(=O)O)c3)cc2)cc1,1.3 µM
3,O=C(O)c1cn(Cc2ccc(-c3ccccc3)cc2)cc(O)c1=O,1.8 µM
4,NC(=O)c1cn(Cc2ccc(F)cc2)cc(O)c1=O,6.8 µM
5,O=C(O)c1cn(Cc2ccccc2-c2ccccc2)cc(O)c1=O,5.1 µM
6,CS(=O)(=O)c1ccc(Cn2cc(O)c(=O)c(C(=O)O)c2)cc1,25 µM
7,O=C(O)c1cn(Cc2ccc(Cl)cc2Cl)cc(O)c1=O,4.2 µM
8,O=C(O)c1cn(Cc2ccncc2)cc(O)c1=O,> 25 µM
9,O=C(O)c1cn(Cc2ccc(Br)cc2)cc(O)c1=O,> 25 µM
10,CC(c1ccc(F)cc1)n1cc(O)c(=O)c(C(=O)O)c1 (stereo unspecified),5.3 µM

# System: Human immunodeficiency virus 1
# Experiment: Inhibition of HIV-1 RT-RNase H domain expressed in Escherichia coli JM109 at 30 uM using HTS-1 as substrate preincubated with compound/substrate for 10 mins followed by MgCl2 addition incubated for 10 mins by fluorescence-based assay
# Details: not given
# Outline: (§3)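 Order-of-addition RNase H assay, HIV-1 RT in this format. Final conditions: 100 nM RT, 250 nM HTS-1 RNA/DNA duplex, 6 mM MgCl2, 30 µM inhibitor, 1% DMSO. RT is pre-incubated 10 min at 37 °C with the specified components. Missing components are then added and the reaction runs 10 min at 37 °C. Fluorescence signal is corrected against a DMSO-only control. Mean ± SD of two independent experiments.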
row,Structure (SMILES),inhibition
1,NS(=O)(=O)c1ccc(-c2ccc(Cn3cc(O)c(=O)c(C(=O)O)c3)cc2)cc1,68%
2,O=C(O)c1cn(Cc2ccc(-c3ccccc3)cc2)cc(O)c1=O,37%
3,O=C(O)c1cn(Cc2ccc(-c3cnc4ccccc4c3)cc2)cc(O)c1=O,66%
4,COc1ccc(Cn2cc(O)c(=O)c(C(=O)O)c2)cc1,27%
5,O=C(O)c1cn(Cc2cccc3ccccc23)cc(O)c1=O,35%

# System: not listed separately
# Experiment: Cytotoxicity against human HeLa P4/R5 cells up to 25 uM
# Format: cell-based
# Details: not given
row,Structure (SMILES),CC50
1,O=C(O)c1cn(Cc2cccc3ccccc23)cc(O)c1=O,> 25 µM

# System: Human immunodeficiency virus 1
# Experiment: Inhibition of HIV-1 RT-RNase H domain expressed in Escherichia coli JM109 at 30 uM using HTS-1 as substrate preincubated with compound and MgCl2 for 10 mins followed by substrate addition incubated for 10 mins by fluorescence-based assay
# Details: not given
# Outline: as §3
row,Structure (SMILES),inhibition
1,NS(=O)(=O)c1ccc(-c2ccc(Cn3cc(O)c(=O)c(C(=O)O)c3)cc2)cc1,79%
2,O=C(O)c1cn(Cc2ccc(-c3ccccc3)cc2)cc(O)c1=O,36%
3,O=C(O)c1cn(Cc2ccc(-c3cnc4ccccc4c3)cc2)cc(O)c1=O,68%
4,COc1ccc(Cn2cc(O)c(=O)c(C(=O)O)c2)cc1,52%
5,O=C(O)c1cn(Cc2cccc3ccccc23)cc(O)c1=O,51%

# System: Human immunodeficiency virus 1
# Experiment: Inhibition of HIV-1 RT-RNase H domain expressed in Escherichia coli JM109 at 30 uM using HTS-1 as substrate preincubated with substrate for 10 mins followed by compound/MgCl2 addition incubated for 10 mins by fluorescence-based assay
# Details: not given
# Outline: as §3
row,Structure (SMILES),inhibition
1,NS(=O)(=O)c1ccc(-c2ccc(Cn3cc(O)c(=O)c(C(=O)O)c3)cc2)cc1,14%
2,O=C(O)c1cn(Cc2ccc(-c3ccccc3)cc2)cc(O)c1=O,21%
3,O=C(O)c1cn(Cc2ccc(-c3cnc4ccccc4c3)cc2)cc(O)c1=O,50%
4,COc1ccc(Cn2cc(O)c(=O)c(C(=O)O)c2)cc1,21%
5,O=C(O)c1cn(Cc2cccc3ccccc23)cc(O)c1=O,28%

# System: Human immunodeficiency virus 1
# Experiment: Inhibition of HIV-1 RT-RNase H domain expressed in Escherichia coli JM109 at 30 uM using HTS-1 as substrate preincubated for 10 mins followed by substrate/MgCl2 addition incubated for 10 mins by fluorescence-based assay
# Details: not given
# Outline: as §3
row,Structure (SMILES),inhibition
1,NS(=O)(=O)c1ccc(-c2ccc(Cn3cc(O)c(=O)c(C(=O)O)c3)cc2)cc1,97%
2,O=C(O)c1cn(Cc2ccc(-c3ccccc3)cc2)cc(O)c1=O,68%
3,O=C(O)c1cn(Cc2ccc(-c3cnc4ccccc4c3)cc2)cc(O)c1=O,95%
4,COc1ccc(Cn2cc(O)c(=O)c(C(=O)O)c2)cc1,69%
5,O=C(O)c1cn(Cc2cccc3ccccc23)cc(O)c1=O,58%

# System: not listed separately
# Experiment: Inhibition of HIV-1 RT-RNase H activity expressed in Escherichia coli JM109 using internal cleavage measuring HTS-1 as substrate by fluorescence-based assay
# Parameters: species or system Human immunodeficiency virus 1
# Details: not given
# Outline: as §1
row,Structure (SMILES),IC50
1,O=C(O)c1cn(-c2ccccc2)cc(O)c1=O,> 25 µM
2,NS(=O)(=O)c1ccc(-c2ccc(Cn3cc(O)c(=O)c(C(=O)O)c3)cc2)cc1,0.65 µM
3,O=C(O)c1cn(Cc2ccc(-c3ccccc3)cc2)cc(O)c1=O,2.5 µM
4,NC(=O)c1cn(Cc2ccc(F)cc2)cc(O)c1=O,12 µM
5,O=C(O)c1cn(Cc2ccccc2-c2ccccc2)cc(O)c1=O,7.7 µM
6,CS(=O)(=O)c1ccc(Cn2cc(O)c(=O)c(C(=O)O)c2)cc1,> 25 µM
7,O=C(O)c1cn(Cc2ccc(-c3cnc4ccccc4c3)cc2)cc(O)c1=O,0.9 µM
8,O=C(O)c1cn(Cc2ccc(Cl)cc2Cl)cc(O)c1=O,12 µM
9,O=C(O)c1cn(Cc2ccncc2)cc(O)c1=O,> 25 µM
10,O=C(O)c1cn(Cc2ccc(Br)cc2)cc(O)c1=O,> 25 µM
11,CC(c1ccc(F)cc1)n1cc(O)c(=O)c(C(=O)O)c1 (stereo unspecified),16 µM

# System: not listed separately
# Experiment: Inhibition of HIV-1 RT-RNase H activity expressed in Escherichia coli JM109 using DNA 3'-end directed cleavage measuring HTS-2 as substrate by fluorescence-based assay
# Parameters: species or system Human immunodeficiency virus 1
# Details: not given
# Outline: as §1
row,Structure (SMILES),IC50
1,O=C(O)c1cn(-c2ccccc2)cc(O)c1=O,> 25 µM
2,NS(=O)(=O)c1ccc(-c2ccc(Cn3cc(O)c(=O)c(C(=O)O)c3)cc2)cc1,1.5 µM
3,O=C(O)c1cn(Cc2ccc(-c3ccccc3)cc2)cc(O)c1=O,2.8 µM
4,NC(=O)c1cn(Cc2ccc(F)cc2)cc(O)c1=O,> 25 µM
5,O=C(O)c1cn(Cc2ccccc2-c2ccccc2)cc(O)c1=O,25 µM
6,CS(=O)(=O)c1ccc(Cn2cc(O)c(=O)c(C(=O)O)c2)cc1,> 25 µM
7,O=C(O)c1cn(Cc2ccc(Cl)cc2Cl)cc(O)c1=O,> 25 µM
8,O=C(O)c1cn(Cc2ccncc2)cc(O)c1=O,> 25 µM
9,O=C(O)c1cn(Cc2ccc(Br)cc2)cc(O)c1=O,> 25 µM
10,CC(c1ccc(F)cc1)n1cc(O)c(=O)c(C(=O)O)c1 (stereo unspecified),> 25 µM

# System: Human immunodeficiency virus 1
# Experiment: Inhibition of HIV-1 RT-RNase H domain expressed in Escherichia coli JM109 at 30 uM using HTS-1 as substrate preincubated for 10 mins followed by substrate/MgCl2 addition incubated for 2 mins by fluorescence-based assay
# Details: not given
# Outline: as §2
row,Structure (SMILES),inhibition
1,NS(=O)(=O)c1ccc(-c2ccc(Cn3cc(O)c(=O)c(C(=O)O)c3)cc2)cc1,92%
2,O=C(O)c1cn(Cc2ccc(-c3ccccc3)cc2)cc(O)c1=O,78%
3,O=C(O)c1cn(Cc2ccc(-c3cnc4ccccc4c3)cc2)cc(O)c1=O,91%
4,COc1ccc(Cn2cc(O)c(=O)c(C(=O)O)c2)cc1,70%
5,O=C(O)c1cn(Cc2cccc3ccccc23)cc(O)c1=O,82%

# Target: Human immunodeficiency virus type 1 integrase (Human immunodeficiency virus 1, UniProt Q7ZJM1, C280S/F185K)
# Sequence (Q7ZJM1 entry or part of it C280S/F185K): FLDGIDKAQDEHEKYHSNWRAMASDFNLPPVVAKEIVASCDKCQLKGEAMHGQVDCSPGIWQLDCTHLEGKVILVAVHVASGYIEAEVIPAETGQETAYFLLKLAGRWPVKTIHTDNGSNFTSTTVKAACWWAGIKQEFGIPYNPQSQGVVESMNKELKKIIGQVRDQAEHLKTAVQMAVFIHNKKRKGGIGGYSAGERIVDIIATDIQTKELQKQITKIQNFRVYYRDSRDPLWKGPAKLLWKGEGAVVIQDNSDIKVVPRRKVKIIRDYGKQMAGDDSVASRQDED
# Experiment: Inhibition of full-length HIV-1 integrase F185K/C280S double mutant strand transfer activity expressed in Escherichia coli BL21(DE3) using oligo DNA as substrate preincubated for 10 mins followed by substrate addition incubated for 30 mins by plate reader analysis
# Details: not given
row,Structure (SMILES),IC50
1,O=C(O)c1cn(-c2ccccc2)cc(O)c1=O,37 µM
2,NS(=O)(=O)c1ccc(-c2ccc(Cn3cc(O)c(=O)c(C(=O)O)c3)cc2)cc1,> 100 µM
3,O=C(O)c1cn(Cc2ccc(-c3ccccc3)cc2)cc(O)c1=O,22 µM
4,NC(=O)c1cn(Cc2ccc(F)cc2)cc(O)c1=O,32 µM
5,O=C(O)c1cn(Cc2ccccc2-c2ccccc2)cc(O)c1=O,17 µM
6,CS(=O)(=O)c1ccc(Cn2cc(O)c(=O)c(C(=O)O)c2)cc1,> 100 µM
7,O=C(O)c1cn(Cc2ccc(Cl)cc2Cl)cc(O)c1=O,25 µM
8,O=C(O)c1cn(Cc2ccncc2)cc(O)c1=O,> 100 µM
9,O=C(O)c1cn(Cc2ccc(Br)cc2)cc(O)c1=O,> 100 µM
10,CC(c1ccc(F)cc1)n1cc(O)c(=O)c(C(=O)O)c1 (stereo unspecified),34 µM
